Source: ChEMBL document CHEMBL2093137, “WHO-TDR NTD Screening”
Values after ≈ are worked out from the molar mass of the structure shown.

Tests used:
[1] = WHO-TDR: Cytotoxicity; assay type: toxicity, cell-based; conditions: human, MRC5 cells
Schistosoma mansoni = test: WHO-TDR: Schistosomiasis; assay type: functional; set-up: concentration or dose not given beside the values
Outline: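 Values are reported as percent inhibition and IC50. They come from a whole-organism screen of a 10,000-compound diverse Life Chemicals library against larval and/or adult worms of Schistosoma mansoni, Puerto Rican strain. The library had been filtered for drug-likeness and reactive groups.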

Trypanosoma cruzi = test: WHO-TDR: Chagas disease; assay type: functional, organism-based, Homo sapiens; conditions: MRC5
Outline: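 Whole-organism screen of a 10,000-compound diverse library from Life Chemicals, filtered for drug-likeness and reactive groups, against intracellular amastigotes of Trypanosoma cruzi Tulahuen CL2 beta-galactosidase strain grown in MRC-5SV2 human lung fibroblast host cells. The assay followed previously published standard procedures, with a reference drug as positive control. Antiparasitic potency is reported as IC50.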

Onchocerca lienalis = test: WHO-TDR: Onchocerciasis; assay type: functional; set-up: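 at 12.5 µM on microfilariae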
Outline: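 Values are reported as percent inhibition and as IC50. They come from a whole-organism screen of a 10,000-compound diverse Life Chemicals library against microfilariae of Onchocerca ochengi or Onchocerca lienalis. The screen followed previously published standard procedures, with reference drugs as positive controls.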

Leishmania infantum = test: WHO-TDR: Leishmaniasis; assay type: functional, organism-based, Mus musculus; conditions: Macrophage
Outline: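 IC50 values describe antiparasitic potency in this whole-organism screen. Leishmania infantum MHOM/MA(BE)/67 amastigotes were tested inside murine peritoneal macrophages against a 10,000-compound diverse Life Chemicals library. A reference drug served as positive control.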

Plasmodium falciparum K1 = test: WHO-TDR: Malaria; assay type: functional, organism-based, Homo sapiens; conditions: Erythrocyte
Outline: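 Life Chemicals supplied the diverse library of 10,000 compounds, which had been filtered for drug-likeness and reactive groups. Each was screened against the K1 strain of Plasmodium falciparum at its intra-erythrocytic stage in human red blood cells, using previously published standard procedures and a reference drug as positive control. The table reports IC50 for antiplasmodial potency.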

[2] = tested on: Trypanosoma brucei brucei; test: WHO-TDR: Human African Trypanosomiasis (HAT); assay type: functional, organism-based; conditions: Squib-427
Outline: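 Following previously published standard procedures, with reference drugs as positive controls, a whole-organism assay was run against bloodstream-form Trypanosoma brucei, Squib 427 strain. The compounds, 10,000 in all, came from a diverse Life Chemicals library filtered for drug-likeness and reactive groups. Reported values are IC50 for antiparasitic potency.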

IC50 (Leishmania infantum) [µg/mL]	IC50 (Plasmodium falciparum K1) [µg/mL]	IC50 [2] [µg/mL]	Compound	IC50 [1] [µg/mL]	% Inhibition (Schistosoma mansoni) [%]	IC50 (Trypanosoma cruzi) [µg/mL]	% Inhibition (Onchocerca lienalis) [%]
4.72 (≈ 10.5 µM)	1.82 (≈ 4.04 µM)	0.35 (≈ 0.779 µM)	CCOc1ccc2nc(N(CCN(C)C)C(=O)c3cc4ccccc4cc3OC)sc2c1	4.28 (≈ 9.53 µM)	0	0.425 (≈ 0.945 µM)	0
5.1 (≈ 10.2 µM)	1.45 (≈ 2.9 µM)	0.356 (≈ 0.71 µM)	CN(C)CCN(C(=O)c1cccc(N2C(=O)CCC2=O)c1)c1nc2ccc(Br)cc2s1	> 16.1	33.3	4.94 (≈ 9.85 µM)	0
0.451 (≈ 0.914 µM)	1.72 (≈ 3.48 µM)	4.51 (≈ 9.14 µM)	O=C(CSc1nnc(NC(=O)COc2ccc(Cl)cc2)s1)NCc1ccc2c(c1)OCO2	3.34 (≈ 6.77 µM)	0	0.433 (≈ 0.879 µM)	13.3
0.467 (≈ 1.06 µM)	1.44 (≈ 3.28 µM)	0.428 (≈ 0.975 µM)	O=C(CSc1nnc(NC(=O)COc2ccc(Cl)cc2)s1)NCc1ccco1	0.462 (≈ 1.05 µM)	0	0.408 (≈ 0.93 µM)	6.7
2.73 (≈ 5.85 µM)	> 8.44	> 8.44	COc1ccc(Cl)cc1NC(=O)CSc1nnc(NC(=O)Cc2ccc(F)cc2)s1	> 8.44	100	> 8.44	0
0.392 (≈ 0.971 µM)	3.16 (≈ 7.83 µM)	3.3 (≈ 8.17 µM)	CC(Sc1ccc2nnc(CCNC(=O)c3ccccc3)n2n1)c1ccccc1 (configuration not stated)	> 12.1	66.7	5.24 (≈ 13 µM)	0
> 13.7	3.39 (≈ 8.08 µM)	4.33 (≈ 10.3 µM)	CN(C)CCN(C(=O)CCSc1ccccc1)c1nc2c(Cl)cccc2s1	> 13.7	75	4.15 (≈ 9.88 µM)	0
4.24 (≈ 10.6 µM)	0.324 (≈ 0.809 µM)	0.435 (≈ 1.09 µM)	CN(C)CCCN(C(=O)c1ccc(N(C)C)cc1)c1nc2ccc(F)cc2s1	4.1 (≈ 10.2 µM)	0	4.49 (≈ 11.2 µM)	0

Further lines, the molecule ahead of its results:

Compound	IC50 (Leishmania infantum) [µg/mL]	IC50 (Plasmodium falciparum K1) [µg/mL]	IC50 [2] [µg/mL]	IC50 [1] [µg/mL]	% Inhibition (Schistosoma mansoni) [%]	IC50 (Trypanosoma cruzi) [µg/mL]	% Inhibition (Onchocerca lienalis) [%]
Fc1ccccc1CSc1ccc(-c2ccccn2)nn1	> 8.92	> 8.92	> 8.92	> 8.92	8.3	> 8.92	97
O=C(CSc1nnc(NC(=O)COc2ccc(Cl)cc2)s1)NCC1CCCO1 (configuration not stated)	0.466 (≈ 1.05 µM)	3.42 (≈ 7.71 µM)	2 (≈ 4.52 µM)	3.54 (≈ 7.99 µM)	0	0.416 (≈ 0.939 µM)	13.3
CN(C)S(=O)(=O)c1ccc(C(=O)Nc2nnc(SCC(=O)NCc3ccco3)s2)cc1	5.04 (≈ 10.5 µM)	2.42 (≈ 5.03 µM)	5.04 (≈ 10.5 µM)	3.06 (≈ 6.36 µM)	0	0.933 (≈ 1.94 µM)	6.7
CC(C)(C)C(=O)Nc1nnc(SCC(=O)Nc2ccc(Cl)c(Cl)c2)s1	4.51 (≈ 10.7 µM)	1.13 (≈ 2.69 µM)	0.456 (≈ 1.09 µM)	2.84 (≈ 6.78 µM)	0	4.66 (≈ 11.1 µM)	0
Cn1cc(S(=O)(=O)N2CCN(C(c3ccccc3)c3ccccc3)CC2)c(=O)n(C)c1=O	3.65 (≈ 8.02 µM)	> 11.5	2.16 (≈ 4.75 µM)	> 11.5	0	0.34 (≈ 0.749 µM)	0
O=C(Nc1ccc2c(c1)OCCO2)c1oc2ccccc2c1NC(=O)C1c2ccccc2Oc2ccccc21	5.04 (≈ 9.71 µM)	5.04 (≈ 9.72 µM)	> 15.6	> 15.6	100	> 15.6	0
O=C(Nc1ccc(-c2cn3c(n2)SCC3)cc1)C1CCCC1	0.304 (≈ 0.97 µM)	9.4 (≈ 30 µM)	> 9.4	> 9.4	0	> 9.4	0
CCN(CC)CCSc1ccc(-c2sc(-c3ccc(F)cc3)nc2C)nn1	3.82 (≈ 9.49 µM)	0.5 (≈ 1.24 µM)	0.314 (≈ 0.78 µM)	> 12.1	0	3.25 (≈ 8.09 µM)	6.7
